Laboratory results taken from PMC5933427 (Chemical Science, 2016).

How the values were obtained:
HeLa = test: MTT cytotoxicity assay; type: cell-based, human; settings: read-out: IC50 HeLa, 48 h
Outline: (§1)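 Cancer lines and normal LO2 cells were incubated with test compound for 48 h before viability was assessed. IC50 values reported as means ± SD.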

[1] = system: cisplatin-resistant A549 (A549R); test: MTT cytotoxicity assay; type: cell-based, human; settings: for IC50: read-out: IC50 A549R, 48 h, MTT; for cross-resistance with cisplatin: cisplatin-resistant A549R cells
Outline: as §1

A549 = test: MTT cytotoxicity assay; type: cell-based, human; settings: 48 h; for IC50: read-out: IC50 A549, MTT
Outline: as §1

A549 cells [2] = test: Intracellular ATP quantification; type: cell-based, human; settings: for impact on intracellular ATP levels: A549, 6 h, versus control cells; for intracellular ATP level: A549, 10 μM, 6 h, control 86.3 ± 1.0 nM
Outline: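 A549 cells exposed for 6 h to vehicle or to test compound across several concentrations. Intracellular ATP content measured and reported in nM, relative to vehicle-treated control cells.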

MDB-MA-231 = test: MTT cytotoxicity assay; type: cell-based, human; settings: read-out: IC50 MDB-MA-231, 48 h
Outline: as §1

PC3 = test: MTT cytotoxicity assay; type: cell-based, human; settings: read-out: IC50 PC3, 48 h
Outline: as §1

LO2 = test: MTT cytotoxicity assay; type: cell-based; settings: read-out: IC50 LO2, 48 h, human normal liver cells
Outline: as §1

[3] = Lipophilicity, shake-flask log Po/w; type: physicochemical; settings: octanol/water
[4] = Stability of complex 2 by 1H NMR; type: physicochemical; settings: DMSO-d6/D2O (v/v, 7/3), 37 °C
A549 cells [5] = test: Annexin V/PI double staining, flow cytometry; type: cell-based, human; settings: 24 h; for apoptotic cells: A549, 10 μM, control 1.4 ± 0.02%; for effect of NAC pre-treatment on apoptosis-inducing capability: A549, NAC 10 mM
Outline: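 A549 cells treated with test compound for 24 h, then double-labelled with annexin V and PI and analysed by flow cytometry. Early apoptotic cells scored as annexin V-positive/PI-negative, and late apoptotic/necrotic cells as annexin V-positive/PI-positive. Both fractions were counted as apoptotic.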

A549/LO2 coculture = test: Co-culture model of A549 and LO2 cells, annexin V/PI; type: cell-based, human; settings: 10 μM, 24 h, A549 Hoechst-prelabeled
A549 cells [6] = test: Cell cycle analysis, PI flow cytometry; type: cell-based, human; settings: A549, 2.5 μM, 24 h; control 57.4 ± 3.1%
A549 cells [7] = test: Mitochondrial bioenergetics, Seahorse OCR; type: cell-based, human; settings: for non-mitochondrial respiration: after rotenone/antimycin A; for ATP production (coupled respiration, OCR): oligomycin; for ATP production (coupled respiration, OCR) / basal OCR: versus control
Outline: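 Oxygen consumption rate of treated A549 cells measured on a Seahorse XF24 analyser. Sequential injections: oligomycin 0.75 μM, FCCP 0.6 μM, then rotenone 0.5 μM plus antimycin A 0.5 μM. OCR normalised to protein by BCA assay. Basal respiration = basal OCR minus post-rotenone/antimycin OCR. ATP-linked respiration = basal minus post-oligomycin OCR. Non-mitochondrial respiration = OCR remaining after rotenone/antimycin.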

A549 cells [8] = test: Intracellular ROS detection, H2DCFDA flow cytometry; type: cell-based, human; settings: A549, 10 μM, 6 h
A549 cells [9] = test: MTT viability with z-VAD-fmk pretreatment; type: cell-based, human; settings: A549, z-VAD-fmk 50 μM 2 h, then 24 h
[10] = system: caspase-3/7 in A549 cells; test: Caspase-3/7 activity, Caspase-Glo assay; type: cell-based, human; settings: A549, 10 μM, 12 h
[11] = target: bovine serum albumin (BSA) (Bos taurus, UniProt P02769); test: Emission enhancement upon binding with BSA; settings: molar ratio BSA : Ir(III) 8 : 1
A549 cells [12] = test: MTT viability with NAC pretreatment; type: cell-based, human; settings: A549, NAC 10 mM 1 h, then 24 h
A549 cells [13] = test: MMP analysis, JC-1 flow cytometry; type: cell-based, human; settings: A549, 10 μM, 6 h, control 6.6 ± 0.7%
A549 cells [14] = test: Microarray gene chip analysis; type: cell-based, human; settings: A549, 3 μM, 24 h

Chain of bovine serum albumin (BSA) (P02769 25-607): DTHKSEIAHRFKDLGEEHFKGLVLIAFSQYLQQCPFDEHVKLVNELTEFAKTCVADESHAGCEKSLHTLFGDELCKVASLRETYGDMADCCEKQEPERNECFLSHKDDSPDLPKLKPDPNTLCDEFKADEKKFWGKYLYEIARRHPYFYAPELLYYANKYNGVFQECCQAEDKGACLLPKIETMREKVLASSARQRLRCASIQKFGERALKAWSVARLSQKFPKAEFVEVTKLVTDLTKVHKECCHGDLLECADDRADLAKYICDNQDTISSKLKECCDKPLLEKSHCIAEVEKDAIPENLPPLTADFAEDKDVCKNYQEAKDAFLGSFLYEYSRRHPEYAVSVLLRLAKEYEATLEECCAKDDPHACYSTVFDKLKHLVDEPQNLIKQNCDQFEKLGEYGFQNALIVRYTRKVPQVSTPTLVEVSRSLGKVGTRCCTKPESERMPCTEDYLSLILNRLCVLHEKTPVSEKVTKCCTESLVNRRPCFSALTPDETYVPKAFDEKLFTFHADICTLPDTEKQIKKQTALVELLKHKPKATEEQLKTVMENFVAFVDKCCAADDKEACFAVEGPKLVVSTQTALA

Structure (SMILES) | IC50 (HeLa) | IC50 [1] | IC50 (A549) | impact on intracellular ATP levels (A549 cells [2]) | IC50 (MDB-MA-231) | IC50 (PC3) | IC50 (LO2) | Lipophilicity (log Po/w) [3] | apoptotic cells (A549 cells [5]) | effect of NAC pre-treatment on apoptosis-inducing capability (A549 cells [5]) | cross-resistance with cisplatin [1] | intracellular ATP level (A549 cells [2]) | percentage of cells in the G0/G1 phase (A549 cells [6]) | non-mitochondrial respiration (A549 cells [7]) | ATP production (coupled respiration, OCR) (A549 cells [7]) | basal OCR (A549 cells [7]) | increase of mean fluorescent intensity (MFI) of DCF (A549 cells [8]) | effect of z-VAD-fmk pre-treatment on antiproliferative activity (A549 cells [9]) | increase of caspase-3/7 activity [10] | effect of NAC pre-treatment on antiproliferative potency (A549 cells [12]) | further results
F[P-](F)(F)(F)(F)F.OCc1ccnc(-c2cc(CO)ccn2)c1.[Ir+3].[c-]1ccccc1-c1ccccn1.[c-]1ccccc1-c1ccccn1 [Complex 1] | 10 ± 0.9 µM | 42.2 ± 2.7 µM | 24 ± 2 µM | not obvious | 24.5 ± 1.9 µM | > 100 µM | > 100 µM | 0.23 |  |  |  |  |  |  |  |  |  |  |  |  | 
N.N.[Cl][Pt][Cl] [Cisplatin, reference compound] | 18.8 ± 1.4 µM | 120 ± 6.5 µM | 22.4 ± 2 µM |  | 27.5 ± 2.5 µM | 23.8 ± 2 µM | 26.9 ± 1.9 µM |  |  |  |  |  |  |  |  |  |  |  |  |  | 
ClCc1ccnc(-c2cc(CCl)ccn2)c1.F[P-](F)(F)(F)(F)F.[Ir+3].[c-]1ccccc1-c1ccccn1.[c-]1ccccc1-c1ccccn1 [Complex 2] | 0.52 ± 0.04 µM | 0.64 ± 0.04 µM | 0.4 ± 0.02 µM | significant dose-dependent decrease | 0.33 ± 0.02 µM | 1.4 ± 0.1 µM | 4.5 ± 0.3 µM | 1.28 | 17.5 ± 0.8% | decreases the apoptosis-inducing capability | not cross-resistant with cisplatin | 30.2 ± 2.4 nM | 85.3 ± 4.4% | decrease | dose-dependent decrease | decrease | approximately 5.5 fold | inhibits the antiproliferative activity | approximately 1.6 fold | significantly diminishes | complex invariant (intact) ([4]; 48 h): about 98.5%; complex transformed (hydrolysis of chloromethyl groups) ([4]; 7 days): about 26.2%; selectivity for cancerous A549 cells over noncancerous LO2 cells (A549; from IC50 values): ~11 fold; selective killing of cancer cells in co-culture (A549/LO2 coculture): most of the A549 cells (blue nuclei) are stained positively by both annexin V and PI, while the LO2 cells are still viable; emission enhancement upon binding with BSA [11]: ~11.6 fold; percentage of cells with mitochondrial membrane depolarization (A549 cells [13]): 85.7 ± 1.7%; No. of down-regulated genes sets (p< 0.05, FC> 2) (A549 cells [14]): 715; No. of up-regulated genes sets (p< 0.05, FC> 2) (A549 cells [14]): 507
ClCc1ccnc(-c2cc(CCl)ccn2)c1.F[P-](F)(F)(F)(F)F.Fc1c[c-]c(-c2ccccn2)c(F)c1.Fc1c[c-]c(-c2ccccn2)c(F)c1.[Ir+3] [Complex 4] | 1.8 ± 0.1 µM | 0.74 ± 0.05 µM | 0.21 ± 0.02 µM | significant dose-dependent decrease | 0.66 ± 0.05 µM | 1.04 ± 0.09 µM | 1.5 ± 0.1 µM | 2.12 | 61.5 ± 1.1% | decreases the apoptosis-inducing capability | not cross-resistant with cisplatin | 20.2 ± 3.3 nM | 88.8 ± 5.2% | decrease | dose-dependent decrease | decrease | ~13.7 fold | inhibits the antiproliferative activity | ~1.7 fold | significantly diminishes | percentage of cells with mitochondrial membrane depolarization (A549 cells [13]): 82.4 ± 7.6%
F[P-](F)(F)(F)(F)F.Fc1c[c-]c(-c2ccccn2)c(F)c1.Fc1c[c-]c(-c2ccccn2)c(F)c1.OCc1ccnc(-c2cc(CO)ccn2)c1.[Ir+3] [Complex 3] | 2.7 ± 0.2 µM | 17.8 ± 1.4 µM | 16.8 ± 1.2 µM | not obvious | 12.3 ± 1.1 µM | 38 ± 1.9 µM | 8.1 ± 0.5 µM | 1.09 |  |  |  |  |  |  |  |  |  |  |  |  | 
